Data as given in ChEMBL document CHEMBL1147571, “Synthesis and biological evaluation of benzamides and benzamidines: structural requirement of a pyrimidine ring for inhibition of EGFR tyrosine kinase” (Bioorg Med Chem Lett, 2004).
pIC50: −log10 of the molar value.

Test system: A-431
Assay: Cytotoxic effect on A431 human epidermoid carcinoma cells
Assay type: functional, cell-based
Method in brief: (§1)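 A431 human epidermoid carcinoma cells exposed to compounds up to 1.0 mM and scored for cell growth inhibition. The IC50 is the compound concentration giving 50% growth inhibition. Where 50% inhibition was not reached at 1.0 mM, that is recorded instead of a value.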

**Q.** With `COc1cc(N)c(C(=N)Nc2cccc(Cl)c2)cc1OC` as the molecule, how does the pIC50 read?
**A.** 3.34

**Q.** With `COc1cc2c(cc1OC)C(Nc1cccc(Br)c1)=NC(C)(C)N2` as the molecule, how does the pIC50 read?
**A.** 3.89

**Q.** How did the pIC50 turn out when `COc1cc(N)c(C(=O)Nc2cccc(C(F)(F)F)c2)cc1OC` was run?
**A.** 3.33

**Q.** With `COc1cccc(NC2=NC(C)(C)Nc3cc(OC)c(OC)cc32)c1` as the molecule, how does the pIC50 read?
**A.** 3.49

**Q.** How did the pIC50 turn out when `COc1cc2c(cc1OC)C(Nc1cccc(Cl)c1)=NC(C)(C)N2` was run?
**A.** 3.70

**Q.** How did the pIC50 turn out when `COc1cc(N)c(C(=N)Nc2cccc(Br)c2)cc1OC` was run?
**A.** 3.52

**Q.** How did the pIC50 turn out when `COc1cccc(NC(=N)c2cc(OC)c(OC)cc2N)c1` was run?
**A.** 3.47

**Q.** `COc1cc(N)c(C(=N)Nc2ccc(F)c(Cl)c2)cc1OC` was tested. Which pIC50 did it give?
**A.** 3.70

**Q.** `COc1cccc(NC(=O)c2cc(OC)c(OC)cc2N)c1` was tested. Which pIC50 did it give?
**A.** 3.70

**Q.** How did the pIC50 turn out when `COc1cc(N)c(C(=O)Nc2cccc(Br)c2)cc1OC` was run?
**A.** 3.47

**Q.** How did the pIC50 turn out when `COc1cc2c(cc1OC)C(Nc1ccc(F)c(Cl)c1)=NC(C)(C)N2` was run?
**A.** 4.05

Test system: A-431
Assay: Cytotoxic effect on A431 human epidermoid carcinoma cells (No response to 1 mM)
Assay type: functional, cell-based
Method in brief: as §1

**Q.** `COc1cc(N)c(C(=O)Nc2ccc(F)c(Cl)c2)cc1OC` was tested. Which pIC50 did it give?
**A.** < 3.00

**Q.** With `COc1cc(N)c(C(=O)Nc2cccnc2)cc1OC` as the molecule, how does the pIC50 read?
**A.** < 3.00

**Q.** How did the pIC50 turn out when `COc1cc(N)c(C(=O)Nc2ccccn2)cc1OC` was run?
**A.** < 3.00

**Q.** How did the pIC50 turn out when `COc1cc(N)c(C(=O)Nc2ccncc2)cc1OC` was run?
**A.** < 3.00

**Q.** How did the pIC50 turn out when `COc1cc(N)c(C(=O)NC(C)c2ccccc2)cc1OC` (configuration not stated) was run?
**A.** < 3.00

**Q.** With `COc1cc(N)c(C(=O)NC2CCCCC2)cc1OC` as the molecule, how does the pIC50 read?
**A.** < 3.00
